What was measured:
KPC-2 β-lactamase = KPC-2 β-lactamase (Klebsiella pneumoniae, UniProt Q9F663); assay: Competition kinetics of KPC-2 inhibition with nitrocefin as substrate; type: biochemical
KPC-Kpn = assay: Micro-broth dilution MIC of cefepime in combination with inhibitor, KPC-Kpn; type: cell-based, Klebsiella pneumoniae; conditions: for MIC of cefepime (FEP) in combination with compound, KPC-Kpn: compound at constant 10 μg/mL, FEP 0.12 to 128 μg/mL
How it was run: (§1)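 CLSI broth microdilution. Cultures grown overnight in Mueller-Hinton broth, then diluted to a McFarland standard (OD600 0.224). Cefepime serially diluted from 128 to 0.12 μg/mL, with boronic acid test compound held constant at 10 μg/mL. Incubated overnight at 37 °C and MIC read the next day.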

K. pneum blaKPC-2 = type: cell-based, Klebsiella pneumoniae; conditions: compound at constant 10 μg/mL; FEP 0.12 to 128 μg/mL
How it was run: as §1

Chain of KPC-2 β-lactamase (Q9F663 25-293, looked up): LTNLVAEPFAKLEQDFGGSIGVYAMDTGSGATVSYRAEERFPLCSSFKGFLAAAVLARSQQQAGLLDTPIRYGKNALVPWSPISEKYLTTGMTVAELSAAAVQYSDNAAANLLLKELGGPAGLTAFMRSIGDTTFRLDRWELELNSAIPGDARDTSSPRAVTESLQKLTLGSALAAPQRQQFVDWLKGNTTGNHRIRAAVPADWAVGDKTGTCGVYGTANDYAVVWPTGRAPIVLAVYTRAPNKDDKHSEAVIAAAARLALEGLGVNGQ

Row | Ki (KPC-2 β-lactamase) | MIC of cefepime (FEP) in combination with compound, KPC-Kpn (KPC-Kpn) | MIC of cefepime (FEP) in combination with compound, K. pneum blaKPC-2 (K. pneum blaKPC-2) | MIC (KPC-Kpn; Klebsiella pneumoniae, read-out: MIC of cefepime (FEP) alone, KPC-Kpn) | SMILES
1 | 20 ± 3 nM | 0.5 µg/mL | 1 µg/mL |  | O=C(O)C[C@@H]1CC[C@H](NC(=O)Cc2cccs2)B(O)O1 [vaborbactam]
2 |  | < 0.12 µg/mL | < 0.12 µg/mL |  | NC(=O)[C@@H]1CC[C@@H]2CN1C(=O)N2OS(=O)(=O)O [avibactam]
3 |  |  |  | 32 µg/mL | CO/N=C(\C(=O)N[C@@H]1C(=O)N2C(C(=O)[O-])=C(C[N+]3(C)CCCC3)CS[C@H]12)c1csc(N)n1 [FEP, cefepime]

Reference: article PMC8256004 (ChemMedChem, 2020)
